Efflux pump mplx = blocks antifungal efflux pumps in multiplex yeast assay | S. cerevisiae Candida pump triplex, Nile Red efflux | inhibition, % at 10 µM | 330,000 tested, 0.44% active;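 active = plate passing quality check with inhibition over a set limit, or well fluorescence over plate mean plus 4 SD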;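 also: Nile Red retained in pooled yeast measured as flow cytometry median fluorescence; 0% = buffer negative control and 100% = Enniatin B positive control; higher means more Nile Red kept so more efflux inhibition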
HDAC3 inh = blocks human histone deacetylase 3 | inhibition, % at 8.3 µM | recombinant HDAC3, fluorogenic peptide/trypsin coupled, fluorescence | 320,000 tested, 0.15% active | O15379; in the data active = inhibition above about 26%, passing the limit was not always enough
Target sequence (O15379 whole entry, looked up): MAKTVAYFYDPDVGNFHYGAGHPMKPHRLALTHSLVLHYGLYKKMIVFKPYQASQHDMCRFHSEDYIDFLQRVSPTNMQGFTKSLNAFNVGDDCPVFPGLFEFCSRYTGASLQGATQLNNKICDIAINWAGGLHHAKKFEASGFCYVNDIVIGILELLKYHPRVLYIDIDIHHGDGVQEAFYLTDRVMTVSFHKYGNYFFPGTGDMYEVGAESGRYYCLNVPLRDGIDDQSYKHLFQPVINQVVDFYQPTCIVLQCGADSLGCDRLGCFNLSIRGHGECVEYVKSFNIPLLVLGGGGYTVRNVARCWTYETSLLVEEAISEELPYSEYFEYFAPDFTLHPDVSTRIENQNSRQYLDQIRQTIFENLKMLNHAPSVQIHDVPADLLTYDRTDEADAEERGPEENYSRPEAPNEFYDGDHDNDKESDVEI
PolyA inhibitor = blocks polyadenylation in yeast reporter cells; 300,000 tested, 0.02% active; S. cerevisiae SKY197-pL101 polyadenylation reporter, beta-gal luminescence; efflux-impaired pdr1/pdr3 knockout yeast; score 100 = 6 SD above DMSO; activity score, % at 12 µM;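 active = lowest replicate activity score at least 50, where 100 means six control SD above control mean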;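 also: yeast exposed to compound for 9 h at 30 °C; higher score means more reporter readthrough which indicates perturbed polyadenylation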
AI-2 QS mod = modulators of Vibrio harveyi AI-2 quorum sensing system. Vibrio harveyi JMH597 AI-2 luminescence/OD600 ratio, 9 h; active compounds read low; strain lacks LuxN and CqsS sensors; 0 = neutral-control median. activity change, % at 7.5 µM. 300,000 tested, 0.4% active. AID 2094; in the data active = activity change below about -75%, passing the limit was not always enough;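 also: luminescence divided by OD600 gain over 9 h not by final OD600 alone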
T cruzi inh = T. cruzi replication inhibition; inhibition, % (concentration not given with the values); AID 1885; 300,000 tested, 1.4% active; T. cruzi beta-gal in NIH3T3, luminescence, 90 h;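 active = mean inhibition across valid replicates above about 55%, limit read from the data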;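 also: signal also drops with host cell toxicity which is not excluded here; 0% = plate median of DMSO wells and 100% = zero luminescence signal; higher percent means less beta-gal luminescence so fewer parasites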
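System – NIH/3T3 host cells with β-galactosidase reporter T. cruzi · Doses – single 50 nL compound addition per well in DMSO · Reagent – 5000 T. cruzi trypomastigotes/well · Medium – Low-serum DMEM with 2% FBS · Timing – ≥90 h infection period, 3 h prior cell attachment · Evaluation – parasite load inhibition, % · Technique – GalScreen luminescence, 60 min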
Yeast cmpd fluor = compound fluorescence in yeast efflux pump counter-screen; shares compounds with Efflux pump mplx; S. cerevisiae AD/pABC3, flow cytometry; fluorescence ratio to DMSO, % at 10 µM; 1,700 tested, 4% active;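 active = fluorescence ratio to DMSO above its plate's cutoff, the plate mean ratio plus 5 SD, cut at about 210% in these data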;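 also: unstained yeast with no Nile Red so the signal is compound autofluorescence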
CaMdr1 efflux inh = Candida Mdr1 efflux pump inhibition; inhibition, % at 10 µM; 1,700 tested, 1% active; shares compounds with Efflux pump mplx; S. cerevisiae AD/CaMDR1, Nile Red efflux, flow cytometry; in the data active = inhibition above about 26%;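 also: 0% = DMSO vehicle and 100% = reference inhibitor; higher means more Nile Red retained so more efflux inhibition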
Cdr2 pump inh = inhibitors of Candida albicans Cdr2 efflux pump. shares compounds with Efflux pump mplx. S. cerevisiae AD/CaCDR2, Nile Red retention, flow cytometry. Nile Red retention ratio vs DMSO, % at 10 µM. 1,700 tested, 4% active; in the data active = Nile Red retention ratio vs DMSO above about 190%;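 also: higher ratio means more blocking of Cdr2 efflux of the dye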
CaCdr1 efflux inh = blocks the Candida albicans Cdr1 efflux pump in yeast. shares compounds with Efflux pump mplx. S. cerevisiae AD/CaCDR1, Nile Red efflux, flow cytometry. inhibition, % at 10 µM. 1,700 tested, 1% active;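 active = inhibition above the screen-wide mean plus twice its standard deviation, cut at about 32% in these data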
Starred values were filed as active, the others as inactive; ? = inconclusive; . = no result given; + = active, no number. Most compounds without a hit are left out; they make up all but 2.2% or so of the library.

SMILES	Efflux pump mplx	HDAC3 inh	PolyA inhibitor	AI-2 QS mod	T cruzi inh	Yeast cmpd fluor	CaMdr1 efflux inh	Cdr2 pump inh	CaCdr1 efflux inh
CC(=O)Nc1ccccc1OCC(=O)NCC(F)(F)F	0.6*	3.9	3.4	11.3	-1.4	107.8	0.1	108.0	-0.1
COc1cc(/C(C#N)=C/c2cccc3ccccc23)c([N+](=O)[O-])cc1OC	5.5*	-3.0	-17.7	5.5	-0.8	101.4	-0.3	91.4	-0.1
N#C/C(=C\c1ccc(-c2ccc(Br)cc2)o1)C(=O)NCCc1c[nH]c2ccccc12	0.1	4.3	.	32.1	8.4	.	.	.	.
COc1ccc(-c2nc(CN3CCCC(C(=O)NC4CCCC4)C3)c(C)o2)cc1 (configuration not stated)	0.1	-2.3	13.8	13.3	38.8	.	.	.	.
O=C(NNC(=O)c1cccs1)c1ccc(S(=O)(=O)N2CCCCC2)cc1	11.4*	-2.6	-15.0	12.3	-9.2	98.2	-0.1	95.6	-0.1
O=C(O)CCCN1C(=O)/C(=C/C=C/c2ccco2)SC1=S	0.4	-1.5	?	19.1	-3.0	.	.	.	.
O=C(COC(=O)Cn1cnc2ccccc2c1=O)NNC(=O)c1ccc(Br)cc1	0.8*	-5.7	.	.	.	105.0	-0.3	97.2	0.0
O=C(C(Cl)Cl)N1CCN(Cc2ccccc2)CC1	16.4*	-1.2	-3.1	24.5	3.3	98.2	-0.1	89.3	0.0
CCO[C@@H]1OC(C(=O)Nc2ccccc2)=C[C@H](c2ccc(Br)cc2)[C@H]1CCCO	0.8*	13.3	2.6	11.1	10.9	100.0	-0.2	120.6	0.1
CC(/C=C1\SC(=S)N(NS(=O)(=O)c2ccc(C)cc2)C1=O)=C\c1ccccc1	0.1	7.0	-5.3	76.9	-6.3	109.5	-0.1	103.9	-0.1
CC(=O)c1ccc(N2CCN(C(=O)CCS(=O)(=O)c3ccc4c(c3)NC(=O)CS4)CC2)cc1	0.0	3.0	-15.9	-9.0	-15.7	.	.	.	.
Cc1[nH]n(C(N)=S)c(=O)c1N=Nc1cccc(C(F)(F)F)c1	0.0	-5.1	-5.4	11.2	-13.2	.	.	.	.
O=C(COc1ccc(Cl)cc1)Nc1nnc(-c2ccc3c(c2)CCCC3)o1	0.2	-1.2	1.1	17.8	-8.6	.	.	.	.
COc1ccc(-c2ccc(NCCN3CCOCC3)nn2)cc1OC	0.0	1.3	20.6	19.1	-1.2	.	.	.	.
C=CC[C@H](CC(=O)N(CCO)Cc1ccccc1)C(=O)N[C@H](COC(=O)[C@@H](CC=C)CC(=O)OC(C)(C)C)c1ccccc1	0.0	?	.	.	.	.	.	.	.
CC[N+](C)(C)CC/C=C1/c2ccccc2Sc2ccc(Cl)cc21	0.1	-3.2	-4.6	4.1	16.1	100.0	-0.2	102.2	0.0
O=C(O)CCN1C(=O)/C(=C/c2ccc(-c3nc4ccccc4s3)o2)SC1=S	1.9*	18.2	-1.5	14.9	-0.9	136.8	0.0	+	0.2
COc1ccc(/C=C2\SC(=O)N(CCC(=O)Nc3ccccc3)C2=O)cc1OC	7.6*	3.5	8.6	-5.3	0.5	97.0	0.0	97.2	0.4
CN1CCN(c2ccc(C(=O)c3ccc(Br)cc3)cc2[N+](=O)[O-])CC1	33.2*	-3.3	2.8	9.0	52.9	104.5	-0.4	91.9	0.0
CS(=O)(=O)Nc1ccc(C(=O)Nc2ccc3c(c2)OCCO3)cc1	9.0*	-2.9	-5.9	22.2	8.2	105.7	0.0	110.2	5.4
CN1CCN(c2ccccc2NC(=O)c2ccc(N3CCCC3)c([N+](=O)[O-])c2)CC1	0.1	-4.6	9.2	20.9	44.6	.	.	.	.
O=C(/C=C/c1ccccc1[N+](=O)[O-])NCCc1ccc(F)cc1	0.4*	-1.3	-6.9	10.9	7.5	87.6	0.0	183.9	0.0
Cn1ncc([N+](=O)[O-])c1C(=O)Nc1cccc2ccccc12	0.0	1.1	0.8	13.8	-5.9	.	.	.	.
Clc1ccc(-c2n[nH]c3c2CCC3)cc1Cl	0.6*	5.3	-32.7	34.8	-1.3	93.7	0.0	103.6	-0.3
COc1ccc(CNC(=O)C(C)Sc2nc3ccccc3c(=O)n2CC2CCCO2)cc1 (configuration not stated)	-0.2	2.1	.	.	.	.	.	.	.
SMILES	Efflux pump mplx	HDAC3 inh	PolyA inhibitor	AI-2 QS mod	T cruzi inh	Yeast cmpd fluor	CaMdr1 efflux inh	Cdr2 pump inh	CaCdr1 efflux inh
CCN(CC)CCN(Cc1cc2cc(C)ccc2[nH]c1=O)C(=O)Nc1ccccc1OC	0.1	1.7	-6.4	11.4	8.7	.	.	.	.
Cc1ccc(S(=O)(=O)N2CCC(C(=O)N[C@@H](C)C(=O)Nc3ccc(F)cc3)CC2)cc1	0.8*	-0.6	6.5	.	-12.6	112.2	0.0	118.7	0.1
Cc1c(C(=O)N2CCc3ccccc3C2)oc2ccccc12	-0.4	-2.0	-18.3	44.8	17.0	.	.	.	.
Cc1ccc(NC(=O)OCc2ccccc2S(C)=O)cc1 (configuration not stated)	0.0	-7.9	-2.1	-3.2	5.4	.	.	.	.
O=C(Cc1c(F)cccc1Cl)NCc1cccnc1	-0.1	0.5	9.4	1.1	-3.7	.	.	.	.
Cc1cccc(C)c1NC(=O)COC(=O)CCc1ccc(S(=O)(=O)N2CCCCC2)cc1	18.9*	1.2	4.6	3.8	-7.9	101.1	-0.3	98.1	0.0
COc1ccc(-c2cnc(SCC(=O)Nc3nc(C(C)(C)C)cs3)n2Cc2ccco2)cc1	0.4*	-2.6	7.4	4.7	48.9	115.5	0.0	129.1	0.1
O=c1c2cc(N3CCOCC3)ccc2[nH]c(=S)n1CCCN1CCCCC1	0.6*	2.8	-2.6	15.7	-12.4	96.6	-0.3	94.0	-0.1
Cn1c(=O)c2c(nc(/C=C/c3cccc(Cl)c3)n2C)n(C)c1=O	0.2	-21.1	-13.8	-7.1	7.4	.	.	.	.
COc1ccc(N)cc1C#N	0.7*	3.8	30.8	28.5	3.9	100.2	-0.1	107.8	0.0
CC(C)CCNC(=O)CCSCCC(=O)NCCC(C)C	8.9*	-3.6	-0.1	2.3	-11.1	103.1	-0.1	98.5	0.0
Cc1ccc(CSc2nnc(CCNC(=O)OC(C)(C)C)o2)cc1	0.8*	6.0	-22.9	-21.5	-0.1	99.3	-0.1	95.4	0.0
COc1ccc(NC(=O)Cc2c(F)cccc2Cl)c(OC)c1	-0.2	-2.2	-8.7	14.4	-3.7	.	.	.	.
O=c1[nH]c(C2CCN(S(=O)(=O)c3ccccc3C(F)(F)F)CC2)nc2c1nnn2Cc1cccc(F)c1	3.1*	1.7	1.4	32.0	23.2	100.2	-0.1	114.1	0.0
O=C(Nc1ccc(O)cc1C(=O)O)c1ccc(NC(=O)c2ccco2)cc1	0.1	10.6	.	.	.	106.8	-0.2	95.4	-0.1
CCCCCCCCCC[N+](C)(C)CC/C=C1/c2ccccc2Sc2ccc(Cl)cc21	1.8*	34.6*	9.6	?	46.7	98.2	0.0	116.4	0.0

Bioassay records as filed in PubChem.
